m-calpain inh – inhibitors of pig calpain II | purified calpain II, fluorogenic peptide substrate, 30 min | inhibition, % at 16 µM | 220,000 compounds, 0.37% hits;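 active means inhibition above about 50%, limit read from the data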
NCF1 inh – blocks human p47phox regulatory protein of NADPH oxidases | p47phox/p22phox peptide binding, fluorescence polarization, 2 h | inhibition, % at 24.7 µM | AID 1274 | 220,000 compounds, 0.53% hits;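 active means inhibition above about 30%, limit read from the data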;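 further: 0% = p47phox with labelled peptide and 100% = labelled peptide alone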
Target sequence (P14598 whole entry, looked up): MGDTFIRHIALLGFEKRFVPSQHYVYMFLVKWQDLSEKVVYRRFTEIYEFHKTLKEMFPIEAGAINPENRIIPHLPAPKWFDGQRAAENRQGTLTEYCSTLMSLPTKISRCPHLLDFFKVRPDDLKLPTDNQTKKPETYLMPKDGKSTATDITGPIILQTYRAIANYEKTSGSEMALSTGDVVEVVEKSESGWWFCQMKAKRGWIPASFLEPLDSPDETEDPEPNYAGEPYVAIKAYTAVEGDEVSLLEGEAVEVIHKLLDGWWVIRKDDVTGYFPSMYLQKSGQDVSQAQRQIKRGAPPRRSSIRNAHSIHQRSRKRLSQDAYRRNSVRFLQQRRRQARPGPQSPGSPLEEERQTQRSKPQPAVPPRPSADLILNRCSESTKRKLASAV
RBBP9 inhibitor – inhibitors of human serine hydrolase RBBP9; recombinant RBBP9, FP-Rh probe fluorescence polarization; inhibition, % at 7.94 µM; 220,000 compounds, 0.2% hits; AID 1515;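 active means inhibition above the campaign mean of all tested compounds plus 3 SD, cut at about 14% in these data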;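 further: plate controls were DMSO wells with RBBP9 for no effect and wells lacking RBBP9 protein for full effect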
Target sequence (O75884 whole entry, looked up): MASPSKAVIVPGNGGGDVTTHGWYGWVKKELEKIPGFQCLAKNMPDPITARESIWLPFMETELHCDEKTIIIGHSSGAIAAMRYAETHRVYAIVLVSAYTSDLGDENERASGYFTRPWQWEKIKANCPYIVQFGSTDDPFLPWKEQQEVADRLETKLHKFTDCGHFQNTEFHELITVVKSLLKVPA
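Measured by: FP readout at 525/598 nm; material: recombinant human RBBP9; also added: Serine-hydrolase probe FP-Rh, 375 nM pre-mixing; medium: Tris buffer pH 8.0, NaCl, Pluronic; replication: one well per compound; doses: one concentration, 7.94 µM nominal, 0.794% DMSO; timing: preincubation 30 min plus labeling 45 min at 25 °C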
Furin inh – human furin inhibition | purified furin, fluorogenic substrate cleavage | inhibition, % at 20 µM or 30 µM | 220,000 compounds, 0.061% hits | P09958; in the data active means inhibition above about 25%
* marks the source's active call; other numbers are inactive results; i = inactive; . = no result shown. Rows were chosen to be rich in hits. Some 1.1% of all compounds tested hit in one or more screens of this group.

SMILES	m-calpain inh	NCF1 inh	RBBP9 inhibitor	Furin inh
Cc1ccc(NC(=O)Cn2c(O)c(N=NC(=O)c3cc4ccccc4cc3O)c3ccccc32)cc1	-21.7	57.6*	-1.9	6.0
NC(=S)N/N=C/c1coc2c(ccc3ccccc32)c1=O	73.0*	-15.0	2.2	-2.1
Cc1nc(NC(=O)c2ccc(Cl)cc2)sc1-c1csc(Nc2cccc(F)c2)n1	-17.1	158.2*	-7.2	-2.2
COc1ccc(N2C(=O)CC(Sc3n[nH]c(-c4ccccc4)n3)C2=O)cc1 (stereo not drawn)	-6.8	-7.8	11.8	-4.7
CN(C)S(=O)(=O)N1CCCC(C(=O)c2ccc(-c3ccccc3)cc2)C1 (stereo not drawn)	-15.5	-0.8	-4.3	-6.2
CC1(C)CC(=O)C(/C=N/c2ccccn2)=C(O)C1	-0.6	-3.7	2.4	50.8*
OC1C2CN3CCN(C2)CC1(Cc1ccccc1)C3 (stereo not drawn)	-20.8	-6.1	-4.5	30.0*
Cc1ccc(C(=O)N2CCCC2)cc1Br	29.6	92.2*	-0.2	-20.4
C(=C\c1ccccc1)/C=N/N1CCN(Cc2ccccc2)CC1	50.1*	-9.6	3.5	-13.6
O=C(c1ccco1)N(Cc1cccc([N+](=O)[O-])c1)c1ccc(Br)cc1	51.7*	6.0	2.9	-13.6
COc1ccc2nc(NC(=O)CCN3C(=S)NC(C)(C)CC3C)sc2c1 (stereo not drawn)	-2.2	-14.2	-11.7	-15.0
CCOC(=O)c1c2c(c(=S)n(-c3ccccc3)c1N)CCC2	51.3*	-2.7	-8.5	-14.0
CN(C)S(=O)(=O)N1CCCC(C(=O)c2ccc(C(F)(F)F)cc2)C1 (stereo not drawn)	-11.0	-0.5	-7.8	-6.6
Cc1cc(-c2ccccc2)nc2oc(C(=O)NN)c(N)c12	-46.2	47.4*	11.2	-14.3
CC(C)(C)c1ccc(/C=N/NC(=S)NCc2ccccc2)cc1	-15.6	-4.3	-7.2	-18.8
CCOc1ccccc1NC(=O)c1c(Br)cnn1C	18.9	38.2*	-0.5	-4.3
O=C(N=Nc1c(O)n(Cc2ccccc2)c2ccccc12)c1cc2ccccc2cc1O	-95.1	40.3*	-3.6	-3.8
O=C(Nc1cnn(C23CC4CC(CC(C4)C2)C3)c1)c1cnn2c(C(F)(F)F)cc(-c3ccco3)nc12	-76.8	32.6*	-10.4	-10.1
CC(=O)Nc1c(O)nc(SCc2ccccc2C#N)[nH]c1=O	-1.9	2.6	-7.5	-21.3
CC(C)(C)NS(=O)(=O)c1cc(C(=O)Nc2sccc2C#N)ccc1Cl	18.0	-100.5	-9.5	-12.2
COCCNC(=O)/C(C#N)=C/c1cccs1	1.7	-26.8	-4.4	-7.5
Cc1cccc(Nc2nnc(-c3ccc(N4CCOCC4)c([N+](=O)[O-])c3)c3ccccc23)c1	-28.7	-2.4	-12.3	-10.3
CCCc1nn2c(=O)cc(O)nc2s1	2.5	-18.3	-1.6	-27.8
COc1cccc(C(=O)Nc2sc3c(c2C#N)CCN(C(C)=O)C3)c1	34.6	-38.8	-8.8	-7.9
CSc1ccccc1NC(=O)COc1ccccc1C	69.0*	-3.8	2.1	-22.3
SMILES	m-calpain inh	NCF1 inh	RBBP9 inhibitor	Furin inh
CCN=C1SC(C(=O)Nc2ccc(OC)cc2)CC(=O)N1CC (stereo not drawn)	9.6	-8.8	-3.4	-28.5
CCOC(=O)c1nc2sc3c(c2c(=O)[nH]1)CCCC3	i	-4.7	-7.2	-27.1
Oc1oc(-c2ccccc2)nc1C=Nc1ccccc1	19.0	43.7*	-8.6	-14.7
O=C(NNC1=C(C(=O)C(F)(F)F)CCC1)c1cccnc1	22.3	-2.0	-0.8	-7.1
Oc1ccc(Br)cc1C=Nc1ccc(Cl)cc1	93.7*	-3.8	-8.7	-20.7
Cc1nc([N+](=O)[O-])c(C(=O)OCc2cccc(Br)c2)n1C	17.3	5.8	-8.6	-5.2
COc1ccc(C/C(N)=N/OC(=O)Cc2ccccc2)cc1OC	-2.3	115.3*	-3.1	-20.6
C[C@]12CC[C@@H]3c4cc(O)c(O)cc4CC[C@H]3[C@@H]1CC[C@@H]2O	31.5	14.4	23.9*	.
O=C1Nc2ccccc2C1(O)Cc1ccccn1 (stereo not drawn)	14.4	-6.8	-1.9	0.8
O=C(CSc1nc2ccccc2c(=O)n1-c1ccccc1)N1CCc2ccccc21	68.2*	50.0*	-1.7	3.4
S=C(Nc1ccccc1Oc1ccccc1)Nc1cccc(Cl)c1Cl	55.1*	-14.2	-2.8	-6.4
CC(=O)Nc1ccc(Nc2ccc(S(=O)(=O)C(F)(F)F)cc2[N+](=O)[O-])cc1	55.3*	-2.2	1.0	-13.2
COc1cc(/C=C2/SC(=O)N(Cc3ccccc3Cl)C2=O)ccc1OCc1ccncc1	-155.3	31.5*	2.7	-22.1
Cc1cc2cc(CNC(=S)NC3CCCCC3)ccc2[nH]1	86.7*	-6.4	-6.4	-20.4
O=[N+]([O-])c1ccc(-c2cnc(NO)nc2)cc1	-4.2	-11.2	-7.6	-16.2
CCOC(=O)Cn1c(=O)c(-c2ccccc2NC)nc2ccccc21	-6.4	39.2*	-16.4	-7.9
COc1ccc(Oc2nc(SC)nc3ccsc23)cc1	-14.9	40.6*	-7.8	-23.4
CCN1CCN(CCNC(=O)c2ccc(/C=C3/Sc4ccccc4N(Cc4cccc(Cl)c4)C3=O)cc2)CC1	-48.1	71.6*	-13.9	-2.5
CCOC(=O)c1nc2cc3n(c(C)c-2c1C)C(C)C(C)=C3C (stereo not drawn)	i	56.4*	-1.7	-22.3
Cc1ccc(-c2nc(CN3CCCCC3)cc(CN3CCCCC3)c2O)cc1	-350.0	-19.3	-12.0	-35.8
N#C/C(=C\c1c[nH]c2ccccc12)C(=O)NCC1CCCO1 (stereo not drawn)	-28.8	-16.9	-9.3	-16.8
NC(=O)COC(=O)c1ccccc1Nc1ccc(SC(F)F)cc1	18.3	1.6	-9.1	-11.8
COC(=O)COc1ccc(S(=O)(=O)Nc2ccccc2SC)cc1	15.9	90.8*	-0.3	2.1
COc1ccc(C(=O)N(C)c2c(C)n(C)n(-c3ccccc3)c2=O)cc1OC	69.9*	3.4	-7.0	-24.5
CS(=O)(=O)N(CC(=O)N1CCN(c2ccccc2)CC1)c1cccc(Br)c1	2.2	34.8*	1.3	-14.5
SMILES	m-calpain inh	NCF1 inh	RBBP9 inhibitor	Furin inh
CCOC(=O)c1c(NC(=O)CN2C(=O)NC(C)(c3ccccc3)C2=O)sc(C)c1C (stereo not drawn)	23.5	-46.0	-9.2	-3.7
C/C(N)=C(/C#N)C(=O)CSc1nnc(COc2ccccc2Cl)o1	103.1*	-7.2	1.5	-13.6
CCn1c(Cc2c(C)[nH]c3ccccc23)nnc1SCC(=O)NCc1ccccc1	-12.0	40.8*	-4.9	-20.4
Cc1cccc(/C=C2/SC(=O)N(Cc3ccccc3Cl)C2=O)n1	18.7	-14.3	-6.7	-9.7
Cc1ccc(/C=N/n2cnc3sc(C)c(C)c3c2=O)o1	19.7	-24.5	-0.6	-21.4
Cn1nccc1C(=O)Nc1ccc(Cl)cc1	18.5	-8.1	0.7	-10.3
CCOC(=O)C1(CCOC)CCN(Cc2cnc(-c3cccc(C)c3)nc2)CC1	15.4	-1.7	-4.6	-15.5
CCOC(=O)c1cc(=O)c2c([N+](=O)[O-])ccc(OC)c2o1	2.4	-0.8	-8.8	-11.9
COc1cc(/C=N/NC(=O)CSc2ccccn2)ccc1O	-0.3	-4.3	-4.6	-4.8
O=C(Nc1ccc(OC(=O)c2ccccc2)c(-c2nc3ccccc3s2)c1)c1ccccc1	63.8*	-12.1	-7.7	-20.0

Bioassay records: PubChem BioAssay, several laboratories
